Source: ChEMBL document CHEMBL3046504, “Synthesis and antifungal activity of beta-trifluoroalkyl aminovinyl ketone derivatives” (J Agric Food Chem, 2009)
Calls of active or inactive are those of the source. The rule behind the calls is not given here.

Columns and labels:
Penicillium digitatum = assay: Antifungal activity against Penicillium digitatum assessed as radial growth inhibition at 100 uM; format: functional; details: read-out: GI
Method in brief: (§1)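 Initial screen on PDA plates (10 mL) amended with 10 or 100 μM compound, added from DMSO stocks (DMSO not exceeding 0.001% v/v) to warm (50 °C) sterile medium before pouring. Radial growth was compared with growth on unamended medium. Error bars are standard deviation.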

Rhizoctonia solani = assay: Antifungal activity against Rhizoctonia solani assessed as radial growth inhibition at 10 to 100 uM; format: functional, organism-based; method in brief: as §1
Alternaria alternata = assay: Antifungal activity against Alternaria alternata assessed as radial growth inhibition at 100 uM; format: functional; details: read-out: GI; method in brief: as §1
Neurospora crassa = assay: Antifungal activity against Neurospora crassa strain 74-OR23-1A assessed as radial growth inhibition at 100 uM; format: functional, organism-based; method in brief: as §1
Botrytis cinerea [1] = assay: Antifungal activity against Botryotinia fuckeliana isolate Bcl16 assessed as radial growth inhibition at 10 to 100 uM; format: functional, organism-based; method in brief: as §1
Solanum lycopersicum = assay: Phytotoxicity against Solanum lycopersicum (tomato) leaves; format: organism-based; details: in vivo
Pythium aphanidermatum = assay: Antifungal activity against Pythium aphanidermatum assessed as radial growth inhibition at 10 to 100 uM; format: functional, organism-based; method in brief: as §1
Medicago sativa = assay: Phytotoxicity against Medicago sativa (alfalfa) assessed as seed germination; format: organism-based; details: in vivo
Botrytis cinerea [2] = assay: Antifungal activity against Botryotinia fuckeliana isolate Bcl16 assessed as radial growth inhibition during advanced test phase at 10 to 50 uM at 22 degC measured after 48 hr; format: functional, organism-based
Method in brief: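 B. cinerea isolate BcI16 was grown on PDA amended with compound across 0-50 μM, added from DMSO stock (≤0.001% v/v final) to 50 °C medium. Plates were incubated at 22 °C for 48 h, then radial growth was measured against unamended controls.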

Sclerotinia sclerotiorum = assay: Antifungal activity against Sclerotinia sclerotiorum isolate 1980 assessed as radial growth inhibition during advanced test phase at 10 to 50 uM at 17 degC measured after 48 hr; format: functional, organism-based
Method in brief: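 S. sclerotiorum isolate 1980 was grown on PDA amended with compound across 0-50 μM, added from DMSO stock (≤0.001% v/v final) to 50 °C medium. Plates were incubated at 17 °C for 48 h, then radial growth was measured against unamended controls.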

SMILES | inhibition of growth at 100 µM (Penicillium digitatum) | growth inhibition (GI) (Rhizoctonia solani) | inhibition of growth at 100 µM (Alternaria alternata) | growth inhibition (GI) (Neurospora crassa) | growth inhibition (GI) (Botrytis cinerea [1]) | Activity (Solanum lycopersicum) | growth inhibition (GI) (Pythium aphanidermatum) | Activity (Medicago sativa) | growth inhibition (GI) (Botrytis cinerea [2]) | growth inhibition (GI) (Sclerotinia sclerotiorum)
N/C(=C\C(=O)c1ccc(Cl)cc1)C(F)(F)F | > 50% | Active | ≤ 50% | Active | Active | Non-toxic | Active | Non-toxic | Active | –
CC(C)(C)OC(=O)Nc1ccc(C(=O)/C=C(\N)C(F)(F)F)cc1 | – | Active | ≤ 50% | – | Active | Non-toxic | Active | Non-toxic | – | –
N/C(=C\C(=O)c1ccc(Cl)cc1)C(F)(F)C(F)(F)F | – | Active | ≤ 50% | – | Active | Non-toxic | Active | Non-toxic | Active | Active
N/C(=C\C(=O)c1ccc(O)cc1)C(F)(F)F | – | Active | ≤ 50% | – | Active | Non-toxic | Active | Non-toxic | Active | –
N/C(=C\C(=O)c1ccc2ccccc2c1)C(F)(F)F | – | Active | ≤ 50% | – | Active | Non-toxic | Active | Non-toxic | – | –
CC/C(C(=O)c1ccc(Cl)cc1)=C(/N)C(F)(F)F | – | Active | ≤ 50% | – | Active | Non-toxic | Active | Non-toxic | – | –
N#Cc1ccc(C(=O)/C=C(\N)C(F)(F)F)cc1 | – | Active | ≤ 50% | – | Active | Non-toxic | Active | Non-toxic | – | –
N/C(=C\C(=O)c1cccc(Br)c1)C(F)(F)F | – | Active | ≤ 50% | Active | Active | Non-toxic | Active | Non-toxic | Active | –
CC(=O)c1ccc(O)cc1 [4-HYDROXYACETOPHENONE] | – | Active | ≤ 50% | – | Active | Non-toxic | Active | Non-toxic | Active | Active
N/C(=C\C(=O)c1ccc(F)cc1)C(F)(F)F | – | Active | ≤ 50% | Active | Active | Non-toxic | Active | Non-toxic | – | –
